Calls of active or inactive are those of the source. The calls are words filed in the database; no cut-off is given here.
Legend:
[1] = molecular target: T1, ALK tyrosine kinase receptor (Homo sapiens, UniProt Q9UM73); assay: Induction of ALK degradation in human KARPAS299 cells at 250 nM after 16 hrs in presence of ALK inhibitor LDK378 by immunoblot method; format: cell-based
Target sequence in this assay (Q9UM73 19-1620 limits assumed): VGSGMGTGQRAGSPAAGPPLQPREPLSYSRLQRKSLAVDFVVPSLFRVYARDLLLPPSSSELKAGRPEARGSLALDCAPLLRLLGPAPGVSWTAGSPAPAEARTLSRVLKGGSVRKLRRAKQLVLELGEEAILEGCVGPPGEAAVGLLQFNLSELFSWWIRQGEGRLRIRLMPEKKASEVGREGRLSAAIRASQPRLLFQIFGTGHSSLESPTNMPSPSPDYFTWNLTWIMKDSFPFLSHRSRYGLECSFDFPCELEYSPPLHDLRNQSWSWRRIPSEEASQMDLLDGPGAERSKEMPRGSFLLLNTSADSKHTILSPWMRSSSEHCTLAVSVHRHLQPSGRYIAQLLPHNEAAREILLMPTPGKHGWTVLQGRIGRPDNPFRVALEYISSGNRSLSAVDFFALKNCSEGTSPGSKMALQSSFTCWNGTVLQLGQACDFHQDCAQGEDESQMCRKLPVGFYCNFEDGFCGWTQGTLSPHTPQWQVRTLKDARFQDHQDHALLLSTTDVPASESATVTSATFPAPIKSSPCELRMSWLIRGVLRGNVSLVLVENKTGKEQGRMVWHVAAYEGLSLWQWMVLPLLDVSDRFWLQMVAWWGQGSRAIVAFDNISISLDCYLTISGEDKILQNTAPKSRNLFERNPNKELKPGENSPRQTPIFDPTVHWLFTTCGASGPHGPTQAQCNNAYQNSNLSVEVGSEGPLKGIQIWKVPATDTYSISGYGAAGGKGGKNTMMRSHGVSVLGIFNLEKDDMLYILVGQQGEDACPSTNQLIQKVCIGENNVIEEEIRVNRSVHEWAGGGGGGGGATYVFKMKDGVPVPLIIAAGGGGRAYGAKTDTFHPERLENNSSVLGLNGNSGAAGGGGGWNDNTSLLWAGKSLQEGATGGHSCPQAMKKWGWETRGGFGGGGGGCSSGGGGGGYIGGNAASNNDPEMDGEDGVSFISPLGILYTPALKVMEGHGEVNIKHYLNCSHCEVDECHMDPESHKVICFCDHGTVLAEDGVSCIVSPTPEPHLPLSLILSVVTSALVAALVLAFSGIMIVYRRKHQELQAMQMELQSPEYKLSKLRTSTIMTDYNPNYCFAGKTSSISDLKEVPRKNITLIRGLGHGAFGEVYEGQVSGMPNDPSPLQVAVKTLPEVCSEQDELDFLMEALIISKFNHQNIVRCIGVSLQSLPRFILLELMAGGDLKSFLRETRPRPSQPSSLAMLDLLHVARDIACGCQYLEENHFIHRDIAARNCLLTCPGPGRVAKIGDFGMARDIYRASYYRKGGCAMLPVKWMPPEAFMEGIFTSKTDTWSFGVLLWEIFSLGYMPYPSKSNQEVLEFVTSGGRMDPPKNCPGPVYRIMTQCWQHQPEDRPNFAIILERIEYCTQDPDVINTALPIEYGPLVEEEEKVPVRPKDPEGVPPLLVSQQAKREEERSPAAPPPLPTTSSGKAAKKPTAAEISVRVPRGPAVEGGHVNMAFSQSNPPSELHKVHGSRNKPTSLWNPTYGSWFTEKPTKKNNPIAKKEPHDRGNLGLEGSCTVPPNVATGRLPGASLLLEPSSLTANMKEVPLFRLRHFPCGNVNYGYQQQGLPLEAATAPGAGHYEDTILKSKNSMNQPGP

[2] = molecular target: Focal adhesion kinase 1 (Homo sapiens) (UniProt Q05397); assay: Induction of PTK2 degradation in human NCI-H3122 cells at 0.01 to 1 uM after 16 hrs by immunoblot method; format: cell-based
SH-SY5Y [3] = assay: Antiproliferative activity against human SH-SY5Y cells after 72 hrs by CellTiter-Glo luminescent cell viability assay; format: functional, cell-based
[4] = molecular target: Tyrosine-protein kinase Fer (Homo sapiens) (UniProt P16591); assay: Induction of FER degradation in human Kelly cells at 100 nM measured over 2 to 16 hrs by immunoblot method; format: cell-based
[5] = molecular target: T2, Aurora kinase A (Homo sapiens) (UniProt O14965); assay: Induction of aurora A degradation in human NCI-H3122 cells at 250 nM measured over 2 to 16 hrs by immunoblot method; format: cell-based
T2 sequence (whole entry): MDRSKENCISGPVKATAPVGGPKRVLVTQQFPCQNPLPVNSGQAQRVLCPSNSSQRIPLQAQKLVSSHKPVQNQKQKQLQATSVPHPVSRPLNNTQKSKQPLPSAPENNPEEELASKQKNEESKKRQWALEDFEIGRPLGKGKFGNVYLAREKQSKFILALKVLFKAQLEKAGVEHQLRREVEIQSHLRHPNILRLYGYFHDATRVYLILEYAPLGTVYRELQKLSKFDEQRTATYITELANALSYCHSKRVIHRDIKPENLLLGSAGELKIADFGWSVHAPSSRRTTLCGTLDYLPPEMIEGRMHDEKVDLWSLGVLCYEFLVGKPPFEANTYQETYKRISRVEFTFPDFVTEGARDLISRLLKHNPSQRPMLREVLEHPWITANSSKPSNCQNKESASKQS

[6] = molecular target: Tyrosine-protein kinase Fer (Homo sapiens) (UniProt P16591); assay: Induction of FER degradation in human KARPAS299 cells at 0.01 to 1 uM after 16 hrs by immunoblot method; format: cell-based
[7] = molecular target: Ribosomal protein S6 kinase alpha-1 (Homo sapiens) (UniProt Q15418); assay: Induction of RPS6KA1 degradation in human NCI-H3122 cells at 0.01 to 1 uM after 16 hrs by immunoblot method; format: cell-based
[8] = molecular target: T2, Aurora kinase A (Homo sapiens); assay: Induction of aurora A degradation in human NCI-H3122 cells at 250 nM after 16 hrs in presence of proteasome inhibitor carfilzomib by immunoblot method; format: cell-based
[9] = molecular target: T2, Aurora kinase A (Homo sapiens); assay: Induction of aurora A degradation in human Kelly cells at 100 nM after 16 hrs in presence of pomalidomide by immunoblot method; format: cell-based
In short: (§1)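 Cells were pre-treated for 2 h with DMSO, carfilzomib, MLN4924 or pomalidomide, then treated with compound for 16 h, with immunoblot read-out. CHLA20 cells also received 125 nM tariquidar throughout.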

[10] = molecular target: T2, Aurora kinase A (Homo sapiens); assay: Induction of aurora A degradation in human CHLA20 cells at 100 nM after 16 hrs in presence of […] inhibitor MLN4924 and ABCB1 inhibitor tariquidar by immunoblot method; format: cell-based; in short: as §1
[11] = molecular target: T1, ALK tyrosine kinase receptor; assay: Induction of ALK degradation in human NCI-H3122 cells at 250 nM after 16 hrs in presence of ALK inhibitor LDK378 by immunoblot method; format: cell-based
Target sequence in this assay (Q9UM73 19-1620 limits assumed): as the sequence (Q9UM73 19-1620 limits assumed) above

[12] = molecular target: Focal adhesion kinase 1 (Homo sapiens) (UniProt Q05397); assay: Induction of PTK2 degradation in human Kelly cells at 100 nM measured over 2 to 16 hrs by immunoblot method; format: cell-based
[13] = molecular target: T1, ALK tyrosine kinase receptor; assay: Induction of ALK degradation in human Kelly cells after 16 hrs by immunoblot method; format: cell-based
In short: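 Kelly neuroblastoma cells (ABCB1-low) were given a 16 hr dose titration. ALK and Aurora A were then read by western blot. DC50 was determined from two independent experiments.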

[14] = molecular target: T1, ALK tyrosine kinase receptor; assay: Induction of ALK degradation in human Kelly cells at 100 nM after 8 hrs by immunoblot method; format: cell-based
In short: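 Kelly cells were treated with 100 nM compound for varying times and lysed at each time point. ALK levels were read by immunoblot.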
Target sequence in this assay (Q9UM73 19-1620 limits assumed): as the sequence (Q9UM73 19-1620 limits assumed) above

[15] = molecular target: T1, ALK tyrosine kinase receptor; assay: Induction of ALK degradation in human NCI-H3122 cells at 250 nM after 16 hrs in presence of pomalidomide by immunoblot method; format: cell-based
Target sequence in this assay (Q9UM73 19-1620 limits assumed): as the sequence (Q9UM73 19-1620 limits assumed) above

[16] = molecular target: T1, ALK tyrosine kinase receptor; assay: Induction of ALK degradation in human CHLA20 cells at 100 nM after 16 hrs in presence of ALK inhibitor LDK378 and ABCB1 inhibitor tariquidar by immunoblot method; format: cell-based
In short: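 CHLA20 cells were kept with 125 nM tariquidar and pre-treated for 2 h with DMSO, carfilzomib, MLN4924, pomalidomide, TAE684 or LDK378. A 16 h degrader treatment followed, with immunoblot readout of ALK.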
Target sequence in this assay (Q9UM73 19-1620 limits assumed): as the sequence (Q9UM73 19-1620 limits assumed) above

[17] = molecular target: T1, ALK tyrosine kinase receptor; assay: Induction of ALK degradation in human NCI-H3122 cells at 250 nM after 16 hrs in presence of ALK inhibitor TAE684 by immunoblot method; format: cell-based
Target sequence in this assay (Q9UM73 19-1620 limits assumed): as the sequence (Q9UM73 19-1620 limits assumed) above

[18] = molecular target: T2, Aurora kinase A (Homo sapiens); assay: Induction of aurora A degradation in human KARPAS299 cells at 250 nM after 16 hrs in presence of proteasome inhibitor carfilzomib by immunoblot method; format: cell-based
[19] = molecular target: T1, ALK tyrosine kinase receptor; assay: Induction of ALK degradation in human KARPAS299 cells at 250 nM after 16 hrs in presence of pomalidomide by immunoblot method; format: cell-based
[20] = molecular target: T1, ALK tyrosine kinase receptor; assay: Induction of ALK degradation in human KARPAS299 cells at 250 nM after 16 hrs in presence of proteasome inhibitor carfilzomib by immunoblot method; format: cell-based
[21] = molecular target: T2, Aurora kinase A (Homo sapiens); assay: Induction of aurora A degradation in human Kelly cells at 100 nM measured over 2 to 16 hrs by immunoblot method; format: cell-based
In short: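 Kelly cells were given 100 nM compound for varying times, and lysates were immunoblotted for Aurora A.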

[22] = molecular target: Tyrosine-protein kinase Fer (Homo sapiens) (UniProt P16591); assay: Induction of FER degradation in human Kelly cells at 10 to 160 nM after 16 hrs by immunoblot method; format: cell-based
[23] = molecular target: T1, ALK tyrosine kinase receptor; assay: Induction of ALK degradation in human NCI-H3122 cells after 16 hrs by immunoblot method; format: cell-based
In short: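 H3122 and Karpas 299 cells were given a dose titration for 16 h. ALK and Aurora A were then read by immunoblot. DC50 was calculated from the titrations, two independent experiments.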

[24] = molecular target: Ribosomal protein S6 kinase alpha-1 (Homo sapiens) (UniProt Q15418); assay: Induction of RPS6KA1 degradation in human Kelly cells at 100 nM measured over 2 to 16 hrs by immunoblot method; format: cell-based
[25] = molecular target: Tyrosine-protein kinase Fer (Homo sapiens) (UniProt P16591); assay: Induction of FER degradation in human NCI-H3122 cells at 0.01 to 1 uM after 16 hrs by immunoblot method; format: cell-based
[26] = molecular target: Ribosomal protein S6 kinase alpha-1 (Homo sapiens) (UniProt Q15418); assay: Induction of RPS6KA1 degradation in human KARPAS299 cells at 0.01 to 1 uM after 16 hrs by immunoblot method; format: cell-based
SH-SY5Y [27] = assay: Antiproliferative activity against human SH-SY5Y cells after 72 hrs in presence of ABCB1 inhibitor tariquidar by CellTiter-Glo luminescent cell viability assay; format: functional, cell-based
[28] = molecular target: Focal adhesion kinase 1 (Homo sapiens) (UniProt Q05397); assay: Induction of PTK2 degradation in human NCI-H3122 cells at 250 nM measured over 2 to 16 hrs by immunoblot method; format: cell-based
[29] = molecular target: T1, ALK tyrosine kinase receptor; assay: Induction of ALK degradation in human NCI-H3122 cells at 250 nM after 16 hrs in presence of […] inhibitor MLN4924 by immunoblot method; format: cell-based
[30] = molecular target: T1, ALK tyrosine kinase receptor; assay: Induction of ALK degradation in human KARPAS299 cells at 250 nM after 16 hrs in presence of […] inhibitor MLN4924 by immunoblot method; format: cell-based

Chain of Tyrosine-protein kinase Fer (Homo sapiens) (P16591 whole entry, looked up): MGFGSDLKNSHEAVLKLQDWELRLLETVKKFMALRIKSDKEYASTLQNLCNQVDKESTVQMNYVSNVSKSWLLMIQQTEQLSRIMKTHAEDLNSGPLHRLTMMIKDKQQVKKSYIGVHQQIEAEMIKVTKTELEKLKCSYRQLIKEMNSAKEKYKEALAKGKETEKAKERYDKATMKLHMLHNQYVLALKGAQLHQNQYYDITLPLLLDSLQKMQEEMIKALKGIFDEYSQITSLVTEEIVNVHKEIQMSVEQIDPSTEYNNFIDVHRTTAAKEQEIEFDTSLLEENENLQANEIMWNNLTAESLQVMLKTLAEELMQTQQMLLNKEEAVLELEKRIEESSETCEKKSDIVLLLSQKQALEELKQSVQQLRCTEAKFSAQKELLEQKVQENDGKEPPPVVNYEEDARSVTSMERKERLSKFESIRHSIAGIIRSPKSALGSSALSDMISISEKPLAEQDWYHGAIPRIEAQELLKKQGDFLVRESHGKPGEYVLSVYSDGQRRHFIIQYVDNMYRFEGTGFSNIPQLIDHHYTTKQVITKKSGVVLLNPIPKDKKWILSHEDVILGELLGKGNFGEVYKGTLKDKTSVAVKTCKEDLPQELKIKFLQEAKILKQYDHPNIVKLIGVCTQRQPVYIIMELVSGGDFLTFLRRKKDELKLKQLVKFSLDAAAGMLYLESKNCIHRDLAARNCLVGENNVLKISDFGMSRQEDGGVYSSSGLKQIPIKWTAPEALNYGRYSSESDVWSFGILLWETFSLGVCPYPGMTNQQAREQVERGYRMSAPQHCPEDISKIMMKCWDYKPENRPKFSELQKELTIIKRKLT
Chain of Focal adhesion kinase 1 (Homo sapiens) (Q05397 2-1052 limits assumed): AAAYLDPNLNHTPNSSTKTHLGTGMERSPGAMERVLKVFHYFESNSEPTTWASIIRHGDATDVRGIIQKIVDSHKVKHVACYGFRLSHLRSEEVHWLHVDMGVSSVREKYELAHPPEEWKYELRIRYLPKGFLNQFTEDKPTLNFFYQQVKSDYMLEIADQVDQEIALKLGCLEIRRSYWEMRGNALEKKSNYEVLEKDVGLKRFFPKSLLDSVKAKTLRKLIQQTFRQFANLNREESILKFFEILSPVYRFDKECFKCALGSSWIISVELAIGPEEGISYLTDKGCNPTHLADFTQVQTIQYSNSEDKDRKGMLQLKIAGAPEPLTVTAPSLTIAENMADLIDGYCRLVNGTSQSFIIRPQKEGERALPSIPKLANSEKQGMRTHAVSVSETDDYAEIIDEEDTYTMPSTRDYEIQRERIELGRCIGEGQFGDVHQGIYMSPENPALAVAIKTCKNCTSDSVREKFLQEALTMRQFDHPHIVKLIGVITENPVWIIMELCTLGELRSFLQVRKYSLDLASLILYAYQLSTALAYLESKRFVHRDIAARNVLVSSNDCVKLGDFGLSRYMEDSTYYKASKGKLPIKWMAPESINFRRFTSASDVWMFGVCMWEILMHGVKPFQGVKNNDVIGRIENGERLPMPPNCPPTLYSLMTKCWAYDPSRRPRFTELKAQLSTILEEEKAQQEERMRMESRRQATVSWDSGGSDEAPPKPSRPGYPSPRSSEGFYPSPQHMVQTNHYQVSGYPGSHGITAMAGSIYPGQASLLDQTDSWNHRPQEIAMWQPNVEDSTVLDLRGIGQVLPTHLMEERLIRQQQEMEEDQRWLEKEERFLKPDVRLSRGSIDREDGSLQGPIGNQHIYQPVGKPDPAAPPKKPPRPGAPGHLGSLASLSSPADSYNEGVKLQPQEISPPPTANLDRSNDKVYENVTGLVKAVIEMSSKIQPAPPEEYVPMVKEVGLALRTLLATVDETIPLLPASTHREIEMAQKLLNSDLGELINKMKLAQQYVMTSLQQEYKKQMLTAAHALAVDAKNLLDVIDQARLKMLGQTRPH
Chain of Ribosomal protein S6 kinase alpha-1 (Homo sapiens) (Q15418 whole entry): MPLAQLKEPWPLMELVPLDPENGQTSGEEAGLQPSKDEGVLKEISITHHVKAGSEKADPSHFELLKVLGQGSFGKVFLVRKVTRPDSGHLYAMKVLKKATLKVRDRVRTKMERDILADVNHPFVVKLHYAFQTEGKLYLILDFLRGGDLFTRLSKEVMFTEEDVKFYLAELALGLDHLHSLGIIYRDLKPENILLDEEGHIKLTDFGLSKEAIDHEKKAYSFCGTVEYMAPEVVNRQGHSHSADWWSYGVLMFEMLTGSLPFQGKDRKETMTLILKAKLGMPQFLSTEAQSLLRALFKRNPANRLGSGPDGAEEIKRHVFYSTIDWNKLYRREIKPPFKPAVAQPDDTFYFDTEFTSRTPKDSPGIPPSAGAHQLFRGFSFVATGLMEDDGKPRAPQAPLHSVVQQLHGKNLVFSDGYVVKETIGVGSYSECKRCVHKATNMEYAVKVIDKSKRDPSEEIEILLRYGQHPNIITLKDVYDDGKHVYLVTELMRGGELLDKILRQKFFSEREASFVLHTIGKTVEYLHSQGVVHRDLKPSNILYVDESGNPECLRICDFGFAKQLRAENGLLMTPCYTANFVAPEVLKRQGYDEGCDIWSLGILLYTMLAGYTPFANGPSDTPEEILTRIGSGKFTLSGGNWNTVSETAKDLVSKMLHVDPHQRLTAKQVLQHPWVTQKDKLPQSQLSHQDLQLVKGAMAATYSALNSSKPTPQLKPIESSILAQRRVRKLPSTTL

Cc1cc(Nc2ncc(Cl)c(Nc3ccccc3S(=O)(=O)C(C)C)n2)c(OC(C)C)cc1C1CCN(CCOCCOCCNC(=O)CNc2cccc3c2C(=O)N(C2CCC(=O)NC2=O)C3=O)CC1 (stereo not given)
Activity [1]: inactive | Activity [2]: Active | Activity (SH-SY5Y [3]): inactive | Activity [4]: Active | Activity [5]: Active | Activity [6]: Active | Activity [7]: Active | Activity [8]: inactive | Activity [9]: inactive | Activity [10]: inactive | Activity [11]: Active | Activity [12]: Active | DC50 [13]: 50 nM | Activity [14]: Active | Activity [15]: inactive | Activity [16]: inactive | Activity [17]: inactive | Activity [18]: inactive | Activity [19]: inactive | Activity [20]: inactive | Activity [21]: Active | Activity [22]: Active | DC50 [23]: 10 nM | Activity [24]: Active | Activity [25]: Active | Activity [26]: Active | Activity (SH-SY5Y [27]): Active | Activity [28]: Active | Activity [29]: inactive | Activity [30]: inactive

COc1cc(N2CCN(CCOCCOCCNC(=O)CNc3cccc4c3C(=O)N(C3CCC(=O)NC3=O)C4=O)CC2)ccc1Nc1ncc(Cl)c(Nc2ccccc2S(=O)(=O)C(C)C)n1 (stereo not given)
Activity [1]: inactive | Activity [2]: Active | Activity (SH-SY5Y [3]): inactive | Activity [4]: Active | Activity [5]: Active | Activity [6]: Active | Activity [7]: Active | Activity [8]: inactive | Activity [9]: inactive | Activity [10]: inactive | Activity [11]: Active | Activity [12]: Active | DC50 [13]: 50 nM | Activity [14]: Active | Activity [15]: inactive | Activity [16]: inactive | Activity [17]: inactive | Activity [18]: inactive | Activity [19]: inactive | Activity [20]: inactive | Activity [21]: Active | Activity [22]: Active | DC50 [23]: 10 nM | Activity [24]: Active | Activity [25]: Active | Activity [26]: Active | Activity (SH-SY5Y [27]): Active | Activity [28]: Active | Activity [29]: inactive | Activity [30]: inactive

— ChEMBL document CHEMBL4177764 (J Med Chem, 2018)
